This passage reports Ratio IC50, IC50 and Activity results from ChEMBL document CHEMBL1148650, “Synthesis and pharmacological evaluation of novel nitrobenzenic thromboxane modulators as antiplatelet agents acting on both the alpha and beta isoforms of the human thromboxane receptor” (J Med Chem, 2006).

Assay [1] has as its target T1, Thromboxane A2 receptor (Homo sapiens) (UniProt P21731).
T1 sequence (whole entry): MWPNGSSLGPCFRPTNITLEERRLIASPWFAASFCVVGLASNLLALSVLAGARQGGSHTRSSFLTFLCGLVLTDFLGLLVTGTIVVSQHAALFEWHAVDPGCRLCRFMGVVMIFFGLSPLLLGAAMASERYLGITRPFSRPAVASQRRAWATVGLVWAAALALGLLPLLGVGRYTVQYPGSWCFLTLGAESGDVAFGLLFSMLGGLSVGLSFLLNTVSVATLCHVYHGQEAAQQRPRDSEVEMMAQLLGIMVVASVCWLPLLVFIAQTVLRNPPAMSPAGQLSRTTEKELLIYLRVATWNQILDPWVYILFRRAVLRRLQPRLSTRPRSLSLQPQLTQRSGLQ
In words: Selectivity index, IC50 for TPalpha/IC50 for TPbeta in COS7 cells. It counts as cell-based. To be noted: COS-7. In short, it runs like this:
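Binding used 5 × 10^5 cells in 25 mM HEPES/125 mM NaCl/10 µM indomethacin, pH 7.4, with 10 nM [3H]SQ29,548 and compound at 10^-6 to 10^-11 M, in triplicate, for 30 min at 37 °C. Nonspecific binding: 10 µM unlabeled SQ29,548. Bound ligand was counted after filtration. Index = IC50 TPα/IC50 TPβ.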

Assay [2] addresses T2, Thromboxane A2 receptor (Homo sapiens, UniProt P21731).
T2 sequence (P21731 whole entry): T1 sequence (whole entry)
Briefly: Activity at TPalpha (short isoform) receptor expressed in HEK293 cells assessed as ability to antagonize U46619-mediated calcium ion mobilization. It counts as functional, cell-based. In short, it runs like this: (§1)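 HEK293 cells stably overexpressing human TPα or TPβ. Cells were loaded 1 h with Fluo-4/AM (5 µg/mL) and washed in Krebs-HEPES pH 7.4 (150 000 cells/well). Compound (10^-5 to 10^-8 M final) was added 10 min before 1 µM U46619. Fluo-4 signal was calibrated by Triton X-100 and then EGTA (Kd 385 nM) for [Ca2+]i. IC50 is the concentration halving the [Ca2+]i rise.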

For assay [3], the target named is T2, Thromboxane A2 receptor. Briefly: Activity at TPbeta (long isoform) receptor expressed in HEK293 cells assessed as ability to antagonize U46619-mediated calcium ion mobilization. It counts as functional, cell-based. A digest of the protocol:
as §1

In assay [4] the target is T1, Thromboxane A2 receptor (Homo sapiens). Briefly: Selectivity index, IC50 for TPalpha/IC50 for TPbeta in HEK293 cells. It counts as functional, cell-based. In short, it runs like this: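 Ratio of IC50 TPα to IC50 TPβ, both from the calcium assay in stably transfected HEK293 cells. Fluo-4-loaded cells were preincubated 10 min with compound (10^-5 to 10^-8 M), then stimulated with 1 µM U46619. IC50 is the concentration inhibiting 50% of the [Ca2+]i rise.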

The target of assay [5] is T2, Thromboxane A2 receptor. In words: Displacement of [3H]SQ-29548 from TPbeta receptor (long isoform) expressed in COS7 cells.
Assay [6] has as its target T2, Thromboxane A2 receptor. Briefly: Displacement of [3H]SQ29,548 from TPalpha receptor (short isoform) expressed in COS7 cells. Background: Displacement assays read how much labelled ligand stays bound in the presence of the test substance.
In assay [7] the target is T1, Thromboxane A2 receptor (Homo sapiens). Briefly: Displacement of [3H]SQ-29548 from TPbeta receptor (long isoform) expressed in COS7 cells at 1 nM. The note with it: COS-7.
Assay [8] shares this target. In words: Displacement of [3H]SQ29,548 from TPalpha receptor (short isoform) expressed in COS7 cells at 1 nM. To be noted: COS-7.
Assay [9] shares this target. Briefly: Displacement of [3H]SQ29,548 from TPalpha receptor (short isoform) expressed in COS7 cells at 1 uM. It counts as cell-based. To be noted: COS-7.
The target is the same in assay [10]. Briefly: Displacement of [3H]SQ-29548 from TPbeta receptor (long isoform) expressed in COS7 cells at 1 uM. It counts as cell-based. The note with it: COS-7.

By IC50 is commonly meant the point on the concentration scale where inhibition reaches its midpoint. Turning to `Cc1ccc(Nc2ccc([N+](=O)[O-])cc2S(=O)(=O)NC(=O)NC(C)(C)C)cc1`, the figures for the Ratio IC50 in assay [1] and in assay [4] were 1.35 and 6.01, respectively. Besides, the half-maximal inhibitory concentration (IC50) at Thromboxane A2 receptor [2] was found to be 319 nM; at Thromboxane A2 receptor [3] it was 53.1 nM; on Thromboxane A2 receptor [5], 0.78 nM; at Thromboxane A2 receptor [6], 1.05 nM. Besides, the Activity in assay [7] turned out to be 53.6%; in assay [8], 49.5%.
Regarding `CCC(C)NC(=O)NS(=O)(=O)c1cc([N+](=O)[O-])ccc1Nc1ccc(C)cc1` (stereo not given), the Activity in assay [9] is 40.7%; in [10] it was 40.4%.
As for `CCCCCCCNC(=O)NS(=O)(=O)c1cc([N+](=O)[O-])ccc1NC1CCCCC1`, the Ratio IC50 in assay [1] was 0.93; in assay [4], 1.67. Also, the IC50 worked out at 92.9 nM at Thromboxane A2 receptor [2], 55.5 nM on Thromboxane A2 receptor [3], 2.68 nM on Thromboxane A2 receptor [5] and 2.5 nM on Thromboxane A2 receptor [6]. For the same compound, the Activity in assay [7] was found to be 36.4%; in assay [8] it was 29.5%.
Regarding `CCCCCNC(=O)NS(=O)(=O)c1cc([N+](=O)[O-])ccc1Nc1ccc(Br)c(C)c1`, the values for the Ratio IC50 in assay [1] and in [4] were 3.11 and 2.92, respectively. Further, the IC50 on Thromboxane A2 receptor [2] was found to be 126 nM; at Thromboxane A2 receptor [3], 43.2 nM; on Thromboxane A2 receptor [5], 0.58 nM; at Thromboxane A2 receptor [6] it was 1.82 nM. For the same compound, the Activity came to 49.9% in assay [7] and 32.1% in [8].
As for `CCCCCNC(=O)NS(=O)(=O)c1cc([N+](=O)[O-])ccc1Oc1ccc(C)cc1`, the results for the Ratio IC50 in assay [1] and in assay [4] were 4.02 and 2.52, respectively. For the same compound, the IC50 on Thromboxane A2 receptor [2] is 139 nM; at Thromboxane A2 receptor [3], 55.4 nM; on Thromboxane A2 receptor [5], 0.65 nM; on Thromboxane A2 receptor [6], 2.63 nM. Further, the Activity was 48.5% in assay [7] and 35.5% in [8].
Consider `Cc1cccc(C)c1Nc1ccc([N+](=O)[O-])cc1S(=O)(=O)NC(=O)NC(C)(C)C`, for which the Ratio IC50 in assay [1] came out at 1.4; in [4], 1.85. In addition, the IC50 at Thromboxane A2 receptor [2] is 56.9 nM; on Thromboxane A2 receptor [3], 30.8 nM; at Thromboxane A2 receptor [5], 0.56 nM; at Thromboxane A2 receptor [6] it was 0.78 nM. The results for the Activity in assay [7] and in [8] were 46.3% and 46.4%, respectively.
For the compound `Cc1ccc(Nc2ccc([N+](=O)[O-])cc2S(=O)(=O)NC(=O)NCc2ccccc2)cc1`, the Ratio IC50 came out at 1.62 in assay [1] and 1.43 in assay [4]. Moreover, the half-maximal inhibitory concentration (IC50) at Thromboxane A2 receptor [2] came out at 64.5 nM; at Thromboxane A2 receptor [3], 45 nM; on Thromboxane A2 receptor [5] it was 1.17 nM; at Thromboxane A2 receptor [6] it was 1.9 nM. In addition, the Activity in [7] was 49.3%; in assay [8] it was 32.9%.
Consider `CCCCCNC(=O)NS(=O)(=O)c1cc([N+](=O)[O-])ccc1Nc1c(C)cccc1C`, for which the Ratio IC50 in assay [1] amounted to 1.03; in [4], 1.71. Moreover, the IC50 on Thromboxane A2 receptor [2] is 80.7 nM; at Thromboxane A2 receptor [3], 47.1 nM; at Thromboxane A2 receptor [5] it was 1.48 nM; on Thromboxane A2 receptor [6] it was 1.52 nM. The Activity in assay [7] turned out to be 54%; in assay [8], 36.5%.
Regarding `CCCCCNC(=O)NS(=O)(=O)c1cc([N+](=O)[O-])ccc1Nc1cccc(C)c1`, the Ratio IC50 in assay [1] was 0.23; in [4], 1.33. Moreover, the half-maximal inhibitory concentration (IC50) at Thromboxane A2 receptor [2] stood at 60.4 nM; at Thromboxane A2 receptor [3], 45.5 nM; at Thromboxane A2 receptor [5], 4.43 nM; at Thromboxane A2 receptor [6] it was 1.01 nM. The Activity in [7] is 35.8%; in [8], 48.5%.
For `CCCCCCNC(=O)NS(=O)(=O)c1cc([N+](=O)[O-])ccc1NC1CCCCC1`, the Ratio IC50 turned out to be 0.67 in [1] and 1.76 in [4]. For the same compound, the concentration for half-maximal inhibition (IC50) is 81.2 nM at Thromboxane A2 receptor [2], 46.2 nM on Thromboxane A2 receptor [3], 1.07 nM on Thromboxane A2 receptor [5] and 0.71 nM on Thromboxane A2 receptor [6]. Further, the Activity in assay [7] amounted to 42.5%; in assay [8], 44.2%.
Regarding `CCCCCNC(=O)NS(=O)(=O)c1cc([N+](=O)[O-])ccc1Nc1cc(C)cc(C)c1`, the Ratio IC50 was 1.55 in assay [1] and 7.03 in [4]. For the same compound, the half-maximal inhibitory concentration (IC50) on Thromboxane A2 receptor [2] came to 538 nM; on Thromboxane A2 receptor [3], 76.5 nM; at Thromboxane A2 receptor [5] it was 0.7 nM; on Thromboxane A2 receptor [6], 1.08 nM. For the same compound, the Activity in assay [7] and in assay [8] was 49.7% each time.
Consider `CCCCNC(=O)NS(=O)(=O)c1cc([N+](=O)[O-])ccc1Oc1ccc(C)cc1`, for which the results for the Ratio IC50 in assay [1] and in assay [4] were 1.05 and 10.6, respectively. Moreover, the IC50 on Thromboxane A2 receptor [2] came out at 558 nM; at Thromboxane A2 receptor [3], 52.9 nM; at Thromboxane A2 receptor [5] it was 0.7 nM; at Thromboxane A2 receptor [6] it was 0.74 nM. Further, the Activity in [7] was 56%; in assay [8], 55.7%.
Turning to `Cc1ccc(Oc2ccc([N+](=O)[O-])cc2S(=O)(=O)NC(=O)NC2CCCCC2)cc1`, the Ratio IC50 was 1.93 in assay [1] and 8.56 in assay [4]. Besides, the IC50 at Thromboxane A2 receptor [2] came to 601 nM; at Thromboxane A2 receptor [3] it was 70.2 nM; on Thromboxane A2 receptor [5] it was 0.79 nM; at Thromboxane A2 receptor [6] it was 1.52 nM. Further, the results for the Activity in [7] and in assay [8] were 51.9% and 49.8%, respectively.
Consider `CCCCCCNC(=O)NS(=O)(=O)c1cc([N+](=O)[O-])ccc1Oc1ccc(C)cc1`, for which the Ratio IC50 in assay [1] was 0.45; in [4], 9. Further, the half-inhibitory concentration (IC50) was 526 nM on Thromboxane A2 receptor [2], 58.5 nM at Thromboxane A2 receptor [3], 1.58 nM at Thromboxane A2 receptor [5] and 0.72 nM at Thromboxane A2 receptor [6]. The Activity amounted to 46.1% in assay [7] and 55.2% in assay [8].
Regarding `CCC(C)NC(=O)NS(=O)(=O)c1cc([N+](=O)[O-])ccc1Nc1c(C)cccc1C` (stereo not given), the Activity in [9] was determined as 48.4%; in [10] it was 42.5%.
For the compound `CCCCCNC(=O)NS(=O)(=O)c1cc([N+](=O)[O-])ccc1Nc1ccc(C)cc1`, the Ratio IC50 in [1] amounted to 0.75; in assay [4], 3.69. Moreover, the half-maximal inhibitory concentration (IC50) at Thromboxane A2 receptor [2] is 50 nM; at Thromboxane A2 receptor [3], 13.6 nM; on Thromboxane A2 receptor [5], 3.53 nM; at Thromboxane A2 receptor [6], 2.65 nM. In addition, the Activity in assay [7] came to 34.2%; in assay [8], 39.6%.
Consider `Cc1ccc(Oc2ccc([N+](=O)[O-])cc2S(=O)(=O)NC(=O)NC(C)(C)C)cc1`, for which the Ratio IC50 in [1] worked out at 0.71; in [4], 1.01. The IC50 at Thromboxane A2 receptor [2] was determined as 58.3 nM; at Thromboxane A2 receptor [3], 57.6 nM; at Thromboxane A2 receptor [5] it was 1.77 nM; on Thromboxane A2 receptor [6], 1.26 nM. The Activity in [7] is 44.7%; in assay [8] it was 53.3%.
Turning to `Cc1ccc(Sc2ccc([N+](=O)[O-])cc2S(=O)(=O)NC(=O)NC(C)(C)C)cc1`, the values for the Ratio IC50 in [1] and in [4] were 0.44 and 5.32, respectively. Further, the IC50 at Thromboxane A2 receptor [2] is 294 nM; at Thromboxane A2 receptor [3] it was 55.2 nM; on Thromboxane A2 receptor [5], 1.74 nM; at Thromboxane A2 receptor [6], 0.77 nM. In addition, the Activity amounted to 37.7% in assay [7] and 47% in assay [8].
Regarding `Cc1ccc(Nc2ccc([N+](=O)[O-])cc2S(=O)(=O)NC(=O)N2CCCCC2)cc1`, the results for the Ratio IC50 in assay [1] and in assay [4] were 0.68 and 1.68, respectively. Besides, the 50% inhibitory concentration (IC50) is 64.8 nM on Thromboxane A2 receptor [2], 38.5 nM at Thromboxane A2 receptor [3], 0.68 nM on Thromboxane A2 receptor [5] and 0.46 nM on Thromboxane A2 receptor [6]. Moreover, the Activity in assay [7] is 54.2%; in assay [8], 46.2%.
